The source of these data is ChEMBL document CHEMBL1145972, “In vitro and in vivo characterization of 3-[2-[6-(2-tert-butoxyethoxy)pyridin-3-yl]-1H-imidazol-4-yl]benzonitrile hydrochloride salt, a potent and selective NPY5 receptor antagonist” (J Med Chem, 2003).

Series [1] concerns the target T1, Neuropeptide Y receptor type 5 (Rattus norvegicus, UniProt Q63634).
T1 sequence (Q63634 whole entry): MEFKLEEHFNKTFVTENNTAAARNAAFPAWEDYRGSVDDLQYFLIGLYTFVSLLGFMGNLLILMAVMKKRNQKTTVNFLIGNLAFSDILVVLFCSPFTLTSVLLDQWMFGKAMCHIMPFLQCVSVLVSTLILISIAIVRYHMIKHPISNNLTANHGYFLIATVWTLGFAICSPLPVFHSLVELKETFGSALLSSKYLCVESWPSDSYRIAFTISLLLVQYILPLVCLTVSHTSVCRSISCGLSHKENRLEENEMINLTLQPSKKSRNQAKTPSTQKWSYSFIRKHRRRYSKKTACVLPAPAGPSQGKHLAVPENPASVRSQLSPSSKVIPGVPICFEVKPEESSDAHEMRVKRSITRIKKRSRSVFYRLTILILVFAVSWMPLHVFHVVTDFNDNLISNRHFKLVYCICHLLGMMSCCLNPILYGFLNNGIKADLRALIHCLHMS
Description: Binding affinity to the rat Neuropeptide Y receptor type 5 was determined using [125I]- [Leu31,Pro34]PYY as radioligand. Put shortly: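 Whole rat brain membranes; radioligand [125I][Leu31,Pro34]PYY, with 1 μM BIBP3226 present to block NPY-1 receptors.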

Series [2] can be described thus: t1/2 in the brain of male wistar rats. It is filed as ADME, organism-based. Particulars: rat. The gist of the method:
(§1)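 Male Wistar rats with jugular vein cannula, free access to food and water, given 30 mg/kg by oral gavage in 30% w/v β-cyclodextrin. Plasma, whole brain and CSF sampled over a time course (through 6–8 h); one animal per time point.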

Series [3] is described as follows: t1/2 in the CSF of male wistar rats. Particulars: rat. The class given is ADME, organism-based, Cerebrospinal fluid. The gist of the method:
as §1

Series [4] in a line: t1/2 in the plasma of male wistar rats. It is filed as ADME, organism-based. Particulars: rat. Put shortly: as §1
Series [5] in a line: tmax in the brain of male wistar rats. The class given is ADME, organism-based. Particulars: rat. Put shortly: as §1
Series [6] is described as follows: Cmax in the plasma of male wistar rats. It is filed as ADME, organism-based. Particulars: rat. The gist of the method: as §1
A short description of series [7]: tmax in the CSF of male wistar rats. Particulars: rat. The class given is ADME, organism-based, Cerebrospinal fluid. The gist of the method:
as §1

Series [8] in a line: tmax in the plasma of male wistar rats. It is filed as ADME, organism-based. Particulars: rat. Put shortly:
as §1

A further series concerns HMCB cell line. Description: Inhibitory activity against calcium mobilization in NPY5 transfected human bowes melanoma cell line. The class given is functional, cell-based. The gist of the method: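 Ca2+ mobilization read-out in human Bowes melanoma (HMCB) cells transfected with NPY5.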
Background: Calcium assays in cells follow changes in intracellular calcium, usually with a dye or a luminescent sensor.

The target of series [9] is T2, Neuropeptide Y receptor type 1 (Homo sapiens, UniProt P25929).
T2 sequence (P25929 whole entry): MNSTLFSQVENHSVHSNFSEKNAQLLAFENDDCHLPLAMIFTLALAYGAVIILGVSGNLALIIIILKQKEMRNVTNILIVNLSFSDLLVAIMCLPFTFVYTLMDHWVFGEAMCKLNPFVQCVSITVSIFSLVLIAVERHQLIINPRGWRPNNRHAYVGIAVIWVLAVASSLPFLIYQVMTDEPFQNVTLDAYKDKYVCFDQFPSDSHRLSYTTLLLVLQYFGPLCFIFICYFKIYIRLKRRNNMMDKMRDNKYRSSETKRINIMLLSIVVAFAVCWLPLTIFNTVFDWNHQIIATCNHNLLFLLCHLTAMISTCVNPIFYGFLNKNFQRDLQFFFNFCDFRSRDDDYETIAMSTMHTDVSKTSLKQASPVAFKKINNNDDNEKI
Description: Inhibitory activity against Neuropeptide Y receptor type 1. The gist of the method:
(§2)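 Cloned human chimeric NPY receptors, displacement of [125I]PYY radioligand.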

Series [10] concerns the target T3, Neuropeptide Y receptor type 2 (Homo sapiens, UniProt P49146).
T3 sequence (P49146 whole entry): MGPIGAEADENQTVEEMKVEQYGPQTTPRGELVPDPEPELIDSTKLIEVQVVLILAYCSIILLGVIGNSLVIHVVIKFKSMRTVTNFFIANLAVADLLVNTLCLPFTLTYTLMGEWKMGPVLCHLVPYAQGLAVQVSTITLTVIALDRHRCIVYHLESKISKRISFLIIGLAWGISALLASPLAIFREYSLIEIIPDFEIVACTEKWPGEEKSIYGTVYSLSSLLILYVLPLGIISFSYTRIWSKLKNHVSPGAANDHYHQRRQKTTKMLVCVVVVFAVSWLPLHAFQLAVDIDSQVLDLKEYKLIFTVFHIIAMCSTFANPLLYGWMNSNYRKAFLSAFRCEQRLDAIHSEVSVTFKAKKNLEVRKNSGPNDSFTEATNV
Description: Inhibitory activity against Neuropeptide Y receptor type 2. The gist of the method: as §2

The target of series [11] is T4, Neuropeptide Y receptor type 5 (Homo sapiens, UniProt Q15761).
T4 sequence (Q15761 whole entry): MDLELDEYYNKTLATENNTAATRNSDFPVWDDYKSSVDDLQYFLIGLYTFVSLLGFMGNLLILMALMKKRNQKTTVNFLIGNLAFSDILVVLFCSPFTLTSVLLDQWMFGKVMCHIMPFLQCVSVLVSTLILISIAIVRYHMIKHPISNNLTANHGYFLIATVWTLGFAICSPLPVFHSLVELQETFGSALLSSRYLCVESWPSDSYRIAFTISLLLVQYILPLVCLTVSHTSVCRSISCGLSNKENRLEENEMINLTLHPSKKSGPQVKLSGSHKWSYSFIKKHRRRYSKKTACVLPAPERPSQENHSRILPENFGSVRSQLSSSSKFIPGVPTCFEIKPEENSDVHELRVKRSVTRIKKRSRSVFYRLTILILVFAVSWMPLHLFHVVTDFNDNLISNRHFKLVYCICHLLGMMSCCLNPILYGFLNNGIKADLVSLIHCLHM
Description: Binding affinity to the human Neuropeptide Y receptor type 5 was determined using [125I]- [PYY] as radioligand. Put shortly: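 Radioligand displacement binding on cloned human chimeric NPY5 receptors, with [125I]PYY as the labelled ligand.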

The nature of series [12]: Cmax in the brain of male wistar rats. It is filed as ADME, organism-based. Particulars: rat. The gist of the method:
as §1

Series [13] in a line: Cmax in the CSF of male wistar rats. The class given is ADME, organism-based, Cerebrospinal fluid. Particulars: rat. The gist of the method: as §1

As to `CC(C)(C)OCCOc1ccc(-c2nc(-c3cccc(C#N)c3)c[nH]2)cn1`, the values for the Ki in [1] and in series [11] were 1.7 nM and 1.2 nM, respectively. Also, the half-life in series [2] was 66 min; in series [3] it was 96 min; in series [4], 66 min. Also, the Tmax in [5], in [7] and in [8] was 30 min throughout. Also, the Cmax in [6] was 4.42 µM; in [12] it was 8.55 µM; in series [13], 0.213 µM. Moreover, the IC50 was 0.4 nM with HMCB cell line, over 1000 nM in [9] and over 1000 nM in series [10].

One may read the Ki as a measure of affinity in units of concentration, obtained from inhibition or displacement. The term half-life denotes the time in which the quantity being followed falls by half. Low readings indicate rapid decline, high ones slow decline. As a reminder, the Tmax is the time at which the peak concentration occurs. In general, Cmax refers to the peak of the concentration-time curve. As usually defined, the IC50 is the midpoint of a concentration-inhibition curve.
